Rows were chosen to be rich in hits. Some 2.3% of all compounds tested hit in one or more screens of this group.
ATG4B inh: inhibitors of human ATG4B cysteine protease; AID 504462; Q9Y4P1; hit rate 0.51% among 340,000; inhibition, % at 8.33 µM; ATG4B cleavage of LC3-PLA2, NBD-HPC fluorescence, 1 h; in the data active means inhibition above about 40%
Target sequence (Q9Y4P1 whole entry, looked up): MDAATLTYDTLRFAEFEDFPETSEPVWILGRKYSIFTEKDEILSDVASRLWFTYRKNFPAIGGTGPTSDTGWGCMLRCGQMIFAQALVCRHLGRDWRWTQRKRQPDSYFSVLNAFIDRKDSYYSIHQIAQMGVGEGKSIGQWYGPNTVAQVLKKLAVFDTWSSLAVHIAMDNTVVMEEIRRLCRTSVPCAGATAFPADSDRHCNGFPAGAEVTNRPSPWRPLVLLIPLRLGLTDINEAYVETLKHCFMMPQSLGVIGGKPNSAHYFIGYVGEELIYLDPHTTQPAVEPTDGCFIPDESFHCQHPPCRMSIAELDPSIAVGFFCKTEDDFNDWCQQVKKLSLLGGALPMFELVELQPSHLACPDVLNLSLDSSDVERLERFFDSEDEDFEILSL
CAL PDZ FP-1: blocks peptide binding to the human CAL PDZ domain; Q9HD26; purified CAL PDZ, TMR-peptide fluorescence polarization, 1 h; inhibition, % at 24.9 µM; hit rate 0.92% among 300,000;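 active means mean inhibition of at least 30% with at least half of replicates also reaching 30%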;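 further: 0% = DMSO neutral control and 100% = excess unlabeled competitor peptide PRC23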
CAL PDZ FP-2: blocks peptide binding to human CAL PDZ domain; Q9HD26; purified CAL PDZ, TMR-peptide fluorescence polarization, 1 h; inhibition, % at 20 µM; hit rate 0.02% among 330,000;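 active means highest replicate inhibition of at least 40%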;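 further: plate controls were DMSO neutral control wells for no effect and unlabeled competitor peptide control wells for full effect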
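Test system: tagged CAL PDZ domain / Buffer or medium: sodium phosphate/NaCl buffer pH 7.4 with TCEP, IgG, Thesit / Reagent: TMR-labelled reporter peptide T*-PRC34 bound in PDZ groove / Compound dosing: single point, 20 µM / Schedule: 1 h incubation at room temperature before polarization reading / Technique: fluorescence polarization (mP) / Benchmarks: unlabelled peptide, DMSO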
SR-BI DiI-HDL act: SR-BI HDL lipid transfer activation; CHO ldlA[mSR-BI] cells, DiI-HDL uptake fluorescence, 3 h; 100 = double the neutral-control signal; activation, % at 12.5 µM; hit rate 0.096% among 320,000; AID 504775;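 active means mean replicate activation of at least 60% and every replicate at or above 60%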;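 further: 0% = median plate neutral-control signal and 100% = twice that signal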
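Test system: SR-BI-overexpressing, LDLR-lacking CHO cells. Measured by: DiI fluorescence, bottom read. Medium: Ham's F12 with 0.5% BSA, HEPES 25 mM, pH 7.4. Timing: 3 h uptake period with compound, 37 °C.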
SR-BI DiI inh: inhibitors of mouse SR-BI mediated HDL lipid uptake; Q61009; ldlA[mSR-BI] CHO cells, DiI-HDL uptake fluorescence, 3 h; inhibition, % at 12.5 µM; hit rate 0.96% among 320,000;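 active means mean replicate inhibition of at least 70% and a set share of replicates each scoring 70 or more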;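 further: 0% = median of neutral control wells and 100% = median of positive control wells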
ATG4B conf: confirmation of human ATG4B inhibitors; shares compounds with ATG4B inh; ATG4B protease fluorescent substrate cleavage assay; inhibition, % at 8.33 µM; hit rate 92% among 320; AID 504757; in the data active means inhibition above about 39%
PLA2 ctr: PLA2 (human) inhibition in ATG4B counter-screen | purified PLA2, NBD-C6-HPC fluorescence, 45 min | inhibition, % at 8.33 µM | hit rate 66% among 1,600 | shares compounds with ATG4B inh; in the data active means inhibition above about 50%
Target sequence (P04054 whole entry, looked up): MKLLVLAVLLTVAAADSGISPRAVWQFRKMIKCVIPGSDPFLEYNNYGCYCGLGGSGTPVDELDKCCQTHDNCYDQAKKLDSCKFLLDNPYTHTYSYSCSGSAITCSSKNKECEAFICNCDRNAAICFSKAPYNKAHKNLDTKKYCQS
* = called active by the depositor; u = inconclusive; x = no result given.

SMILES | ATG4B inh | CAL PDZ FP-1 | CAL PDZ FP-2 | SR-BI DiI-HDL act | SR-BI DiI inh | PLA2 ctr | others
CC(C)(C)c1ccc(C(=O)NNC(=O)c2ccccc2Br)cc1 | 18.4 | x | -2.0 | 3.7 | -3.7 | x
CC1CC(C)CN(C(=O)c2ccc3ccccc3c2)C1 (configuration not stated) | 53.6* | -2.6 | -1.4 | -40.2 | 40.2 | 50.4*
CC1=CC(C)(C)N2C(=O)C3(NCCc4c3[nH]c3ccccc43)c3cc(C)cc1c32 (configuration not stated) | 58.0* | -2.2 | -1.7 | -87.6 | 87.6* | 69.4*
COC(=O)[C@]1(C)N[C@H](c2ccc(-c3cccc(Cl)c3)cc2)[C@@H]2C(=O)N(C)C(=O)[C@@H]21 | -8.8 | -0.6 | -0.4 | -20.3 | 20.3 | x
NC(=O)c1ccc(NCCc2ccccc2)c([N+](=O)[O-])c1 | 48.6* | 2.0 | -4.4 | 9.5 | -9.5 | 66.3*
CCOc1ccc(NCc2ccccc2OCc2cccc(F)c2)cc1 | 46.0* | 3.6 | -1.7 | -15.0 | 15.0 | 35.5 | ATG4B conf=59.6*
O=C(Nc1ccccc1)Nc1cc([N+](=O)[O-])ccc1F | -14.0 | 6.4 | -1.0 | 14.2 | -14.2 | x
Cc1cc(C(=O)N/N=C\c2cc(C(C)(C)C)ccc2O)n[nH]1 | 46.8* | -1.6 | -3.2 | -62.3 | 62.3 | 55.0*
Cc1nnc(N2CCC(C(=O)N3CCCCCC3)CC2)c2nn(-c3ccc(Cl)cc3)c(C)c12 | 75.6* | -4.1 | -2.7 | -44.0 | 44.0 | 85.5*
Nc1ncnc2c(C3OC(CO)C(O)C3O)scc12 (configuration not stated) | -1.1 | -2.3 | -0.2 | 17.3 | -17.3 | x
CCC(=O)Nc1ccc(Cl)c(NC(=S)NC(=O)c2cc3ccccc3o2)c1 | -3.7 | -5.3 | -2.5 | -14.4 | 14.4 | x
CC1CN(C(=O)CCS(=O)(=O)c2ccccc2)CC(C)O1 (configuration not stated) | -7.0 | -4.8 | 0.9 | 8.2 | -8.2 | x
Cc1ccc(-c2ccc(/C=C3\C(=O)ON=C3c3ccccc3)o2)c([N+](=O)[O-])c1 | 63.1* | -1.9 | -0.4 | -4.7 | 4.7 | 22.7
Cc1n[nH]c(=O)c2c(NC(=O)CSc3nc4ccccc4c(=O)n3-c3ccc(OC(F)F)cc3)oc(C)c12 | 41.3* | 1.8 | -2.7 | -12.9 | 12.9 | 75.4*
O=c1c2ccccc2c(-c2ccc(O)cc2)nn1-c1cccc(C(F)(F)F)c1 | 59.5* | -2.8 | -1.0 | -21.5 | 21.5 | 72.3*
CC(C)Cc1nnc(NC(=O)c2ccc3c(c2)OCCO3)s1 | -9.7 | 5.2 | -0.8 | -13.9 | 13.9 | x
CC(C)(C)NC(=O)CSc1nc2cc(S(=O)(=O)N3CCCCC3)ccc2o1 | -0.9 | -8.7 | -0.3 | 12.4 | -12.4 | x
COc1cc(/C=N/NC(=O)c2cccnc2)ccc1OC(=O)c1ccc2c(c1)OCO2 | -22.9 | -3.6 | -2.6 | 0.2 | -0.2 | x
COc1cc(/C=C2/C(=N)N3C=CSC3=NC2=O)ccc1OCCCOc1c(C)cccc1C | 48.6* | -3.5 | -1.5 | -80.9 | 80.9* | 36.6 | ATG4B conf=57.3*
CC(O)c1nc2ccccc2n1CC(=O)N1CCN(c2ccccc2)CC1 (configuration not stated) | 4.5 | 1.0 | -1.3 | 8.4 | -8.4 | x
CCOc1ccc(N(C(=O)c2ccc3c(c2)OCO3)C2C=CS(=O)(=O)C2)cc1 (configuration not stated) | -0.2 | 1.9 | -1.9 | 42.6 | -42.6 | x
CCOc1ccc(C(=O)Nc2cccc(C(=O)O)c2C)cc1Cl | 3.0 | -11.6 | -0.7 | 37.5 | -37.5 | x
O=C(Nc1ccc(Cl)cc1F)c1ccc2c(c1)C(=O)N(Cc1ccncc1)C2=O | 2.4 | x | x | x | x | x
CCOc1cc(/C=C2\CCC/C(=C\c3cc(Cl)c(O)c(OCC)c3)C2=O)cc(Cl)c1O | 44.4* | -0.9 | -1.5 | -59.5 | 59.5 | 50.6*
CC(C)CCN1C(=O)c2ccc(C(=O)Nc3ccccc3C(=O)O)cc2C1=O | 6.5 | 1.8 | -1.7 | 2.5 | -2.5 | x
SMILES | ATG4B inh | CAL PDZ FP-1 | CAL PDZ FP-2 | SR-BI DiI-HDL act | SR-BI DiI inh | PLA2 ctr | others
Cc1ccc(S(=O)(=O)/C(C#N)=C/c2c(N3CCN(C)CC3)nc3c(C)cccn3c2=O)cc1 | 49.6* | x | -3.0 | -8.7 | 8.7 | 58.9*
COc1ccc(CCN2C(=S)N(C)C(=O)C2CC(=O)Nc2ccc(F)cc2)cc1 (configuration not stated) | 43.5* | x | x | x | x | 56.3*
CCc1nnc(NC(=O)[C@@H](NS(=O)(=O)c2ccc3c(c2)OCCO3)C(C)C)s1 | -3.9 | -0.6 | 0.1 | 17.2 | -17.2 | x
NC(=O)NC(CC(=O)NCCc1ccccn1)c1ccccc1Cl (configuration not stated) | 0.4 | -0.2 | -4.1 | 10.8 | -10.8 | x
COc1ccc(NC(=O)C2Cc3ccccc3O/C2=N\O)cc1 (configuration not stated) | -3.3 | -10.0 | -1.3 | -2.8 | 2.8 | x
Cc1nc(N2CCN(C)CC2)c2c(C)c(C(=O)Nc3ccc(C)c(F)c3)sc2n1 | -9.6 | -0.9 | -2.1 | -38.1 | 38.0 | x
Cc1cc(OCC(=O)Nc2ccc(S(=O)(=O)NC3=NCCCCC3)cc2)c(C(C)C)cc1Cl | 48.0* | 1.8 | -0.1 | -2.4 | 2.4 | 56.0*
O=c1[nH]c(=S)c2[nH]c(=S)n(-c3ccccc3)c2[nH]1 | 8.4 | 1.2 | -0.2 | -3.4 | 3.4 | x
COc1ccc(/C=N/NC(=O)c2ccncc2)c(OC)c1 | 2.6 | -13.1 | -0.8 | -21.2 | 21.2 | x
Fc1ccc(NC(=S)NCCc2ccc(Cl)cc2)cc1 | -0.7 | -2.7 | 0.1 | -10.2 | 10.2 | x
CCCCS(=O)(=O)N1CCCC(C(=O)Oc2ccc(Cl)cc2)C1 (configuration not stated) | 3.5 | -3.2 | 0.3 | -2.3 | 2.3 | x
CN(CCc1ccccc1)C(=O)c1ccc(NC(=O)Cc2ccc(NC(=O)C3CCCN(C(=O)CCc4ccccc4)C3)cc2)cc1 (configuration not stated) | -6.3 | -3.1 | -0.2 | -32.6 | 32.6 | x
O=C(CCN1C(=O)/C(=C/c2ccccc2Cl)SC1=S)Nc1ccccc1C(=O)O | 58.0* | -4.7 | 0.3 | -12.0 | 12.0 | 51.3*
O=C1Nc2ccccc2S/C1=C/NCc1ccccc1Cl | 55.4* | -1.4 | -1.7 | -2.0 | 2.0 | 61.0*
Cc1ccc(C(=O)NCCN2CCN(C(=O)c3ccc(C)c(C)c3)CC2)cc1C | -8.4 | -3.8 | -0.9 | -70.7 | u | x
O=C(/C=C/c1ccc(Cl)cc1Cl)N1CCN(c2ccccc2[N+](=O)[O-])CC1 | 53.2* | -4.4 | 0.1 | -6.4 | 6.4 | 60.0*
O=C1C(Nc2ccccc2)=C/C(=N/S(=O)(=O)c2cccs2)c2ccccc21 | 72.1* | 1.4 | -0.8 | -15.2 | 15.2 | 78.2*
CCc1cc2cccc(C)c2nc1SCC(=O)NNC(=O)c1ccco1 | 3.2 | -1.3 | -3.0 | 14.8 | -14.8 | x
Nc1nc(SCc2ccccc2[N+](=O)[O-])c2ncn(Cc3ccccc3)c2n1 | 50.2* | -4.7 | -1.4 | -9.5 | 9.5 | 57.8*
